Assay results: ChEMBL document CHEMBL1125351, “Isobenzofurans as conformationally constrained miconazole analogues with improved antifungal potency” (1992)
In brackets after ≈: the same amount, converted by molar mass.

System: Candida tropicalis
Assay: Minimum inhibitory concentration against Candida tropicalis using eagles minimum essential medium (EMEM)
Format: functional
Conditions: not given
Summary of the method: (§1)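 Candida MICs in Eagle's minimum essential medium, pH 7.0. Compounds in DMSO or ethanol were serially diluted in medium, inoculated and incubated at 37 °C under CO₂. […] The summary value is the geometric mean of the MICs across strains.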

First: c1ccc(C2(Cn3ccnc3)OCc3ccccc32)cc1 (centres undefined)
Second: Clc1ccc(C2(Cn3ccnc3)OCc3c(Cl)cc(Cl)cc32)c(Cl)c1 (centres undefined)
The MIC of the first is 16-fold lower: 0.125 µg/mL (≈ 0.452 µM) for the first, 2 µg/mL (≈ 4.83 µM) for the second.

System: Candida albicans
Assay: Minimum inhibitory concentration against Candida albicans at a pH of 5.7 using SDB medium
Format: functional
Conditions: not given
Summary of the method: (§2)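 Broth dilution in Sabouraud dextrose broth, pH 5.7. Compounds dissolved in DMSO or ethanol, serially diluted in medium, inoculated and incubated at 27 °C. Wells read visually at 48 h. MIC is the lowest concentration giving complete growth inhibition.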

Going from `OC1OC(Cn2cncn2)(c2ccc(Cl)cc2)c2ccccc21` (centres undefined) to `c1ccc(C2(Cn3ccnc3)OCc3ccccc32)cc1` (centres undefined), the MIC falls from > 64 µg/mL to 64 µg/mL (≈ 232 µM).

Compound `Clc1ccc(C2(Cn3ccnc3)OCc3c(Cl)cc(Cl)cc32)c(Cl)c1` (centres undefined) has an MIC of 8 µg/mL (≈ 19.3 µM).

System: Trichophyton benhamiae
Assay: Minimum inhibitory concentration against Trichophyton mentagrophytes at a pH of 5.7 using SDB medium
Format: functional, Arthroderma benhamiae
Conditions: not given
Summary of the method: (§3)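 Dermatophyte isolates tested by serial broth dilution in SDB, pH 5.7. Compound stocks in DMSO or ethanol, incubated at 27 °C, and growth read visually at 72 h. MIC is the lowest concentration with no visible growth. The summary value is the geometric mean of the MICs across the organisms.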

Compared with `OC1OC(Cn2cncn2)(c2ccc(Cl)cc2)c2ccccc21` (centres undefined), `c1ccc(C2(Cn3ccnc3)OCc3ccccc32)cc1` (centres undefined) is lower in MIC: > 64 µg/mL for the first, 16 µg/mL (≈ 57.9 µM) for the second.

`Clc1ccc(C2(Cn3ccnc3)OCc3c(Cl)cc(Cl)cc32)c(Cl)c1` (centres undefined) gave an MIC of 8 µg/mL (≈ 19.3 µM).

System: Cricetinae gen. sp.
Assay: Inhibition of Vaginal Candida (C-43 strain) infection in Hamsters, estimated as Percent Area under curve at 0.05 % concentration after 8 days of administration
Format: functional, Cricetulus griseus
Conditions: not given
Summary of the method: (§4)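 Hamster vaginal C. albicans infection (strains C43 or C60; 10 animals per compound). From day 5 post-infection, a cotton pellet holding 0.15 mL of 0.05% or 0.01% (w/w) compound in EtOH–PEG 400–glycerol (10:45:45) was inserted once daily for 4 or 8 days. Vaginal swabs were filtered and the filters cultured on SDA at 37 °C for 48 h. Read-out was the area under the % negative cultures versus time curve.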

With `Clc1ccc(C2(Cn3ccnc3)OCc3c(Cl)cc(Cl)cc32)c(Cl)c1` (centres undefined) the Inhibition was <30%.

System: Candida albicans
Assay: Minimum inhibitory concentration against Candida stellatoidea at a pH of 5.7 using SDB medium
Format: functional
Conditions: not given
Summary of the method: as §2

Going from `OC1OC(Cn2cncn2)(c2ccc(Cl)cc2)c2ccccc21` (centres undefined) to `c1ccc(C2(Cn3ccnc3)OCc3ccccc32)cc1` (centres undefined), the MIC falls from > 64 µg/mL to 64 µg/mL (≈ 232 µM).

Compound `Clc1ccc(C2(Cn3ccnc3)OCc3c(Cl)cc(Cl)cc32)c(Cl)c1` (centres undefined) has an MIC of 4 µg/mL (≈ 9.66 µM).

System: Cavia porcellus
Assay: In vivo inhibition of topical Trichophyton infection in Guinea Pig during drug administration
Format: functional
Conditions: not given
Summary of the method: (§5)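 Guinea pigs (5 per compound) infected with T. mentagrophytes D24 by swabbing a homogenate onto shaven, abraded skin. From day 4 post-infection, 0.25% (w/v) compound in EtOH–PEG 400–glycerol (10:45:45) was rubbed in topically twice daily for 10 days. Hair samples were cultured on SDA at 27 °C for up to 16 days. Read-outs were the % negative cultures and the day each animal became culture-negative.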

For `Clc1ccccc1C(c1ccccc1)(c1ccccc1)n1ccnc1` [CLOTRIMAZOLE], the Culture negative was 75%.

Species on record: Cavia porcellus
Assay: Lession score which is determined as number of animals minus days to become negative
Format: functional
Conditions: not given
Summary of the method: as §5

With `Clc1ccccc1C(c1ccccc1)(c1ccccc1)n1ccnc1` [CLOTRIMAZOLE] the Lesion score was 5.

System: Microsporum canis
Assay: Minimum inhibitory concentration against Microsporum canis at a pH of 5.7 using SDB medium
Format: functional
Conditions: not given
Summary of the method: as §3

First: OC1OC(Cn2cncn2)(c2ccc(Cl)cc2)c2ccccc21 (centres undefined)
Second: c1ccc(C2(Cn3ccnc3)OCc3ccccc32)cc1 (centres undefined)
The MIC of the first is higher: > 64 µg/mL for the first, 16 µg/mL (≈ 57.9 µM) for the second.

With `Clc1ccc(C2(Cn3ccnc3)OCc3c(Cl)cc(Cl)cc32)c(Cl)c1` (centres undefined) the MIC was 8 µg/mL (≈ 19.3 µM).

System: Nannizzia gypsea
Assay: Minimum inhibitory concentration against Microsporum gypseum at a pH of 5.7 using SDB medium
Format: functional
Conditions: not given
Summary of the method: as §3

Going from `OC1OC(Cn2cncn2)(c2ccc(Cl)cc2)c2ccccc21` (centres undefined) to `c1ccc(C2(Cn3ccnc3)OCc3ccccc32)cc1` (centres undefined), the MIC falls from > 64 µg/mL to 64 µg/mL (≈ 232 µM).

`Clc1ccc(C2(Cn3ccnc3)OCc3c(Cl)cc(Cl)cc32)c(Cl)c1` (centres undefined) showed an MIC of 16 µg/mL (≈ 38.6 µM).

System: Arthrodermataceae
Assay: Compound is evaluated for geometric mean of MIC values of dermatophytes
Format: functional
Design: unit not given beside the values
Conditions: not given
Summary of the method: as §3

With `OC1OC(Cn2cncn2)(c2ccc(Cl)cc2)c2ccccc21` (centres undefined) the Geometric mean was >54.
For `c1ccc(C2(Cn3ccnc3)OCc3ccccc32)cc1` (centres undefined), the Geometric mean was <5.2.

Compound `Clc1ccc(C2(Cn3ccnc3)OCc3c(Cl)cc(Cl)cc32)c(Cl)c1` (centres undefined) has a Geometric mean of 9.5.

System: Cricetinae gen. sp.
Assay: Inhibition of Vaginal Candida (C-60 strain) infection in Hamsters, estimated as Percent Area under curve at 0.05 % concentration after 8 days of administration
Format: functional, Cricetulus griseus
Conditions: not given
Summary of the method: as §4

In the case of `Clc1ccccc1C(c1ccccc1)(c1ccccc1)n1ccnc1` [CLOTRIMAZOLE], the Inhibition is reported as 34%.

System: not listed separately
Assay: Geometric mean for the above three species of Candida, tested in EMEM medium
Format: functional
Conditions: not given
Summary of the method: as §1

First: c1ccc(C2(Cn3ccnc3)OCc3ccccc32)cc1 (centres undefined)
Second: Clc1ccc(C2(Cn3ccnc3)OCc3c(Cl)cc(Cl)cc32)c(Cl)c1 (centres undefined)
The Geometric mean of the first is lower: 0.2 for the first, 2 for the second.

System: Candida
Assay: Compound is evaluated for geometric mean of MIC values of Candida species
Format: functional
Design: unit not given beside the values
Conditions: not given

First: c1ccc(C2(Cn3ccnc3)OCc3ccccc32)cc1 (centres undefined)
Second: Clc1ccc(C2(Cn3ccnc3)OCc3c(Cl)cc(Cl)cc32)c(Cl)c1 (centres undefined)
The Geometric mean of the first is higher: 48 for the first, 4.9 for the second.

System: Epidermophyton floccosum
Assay: Minimum inhibitory concentration against Epidermophyton floccosum at a pH of 5.7 using SDB medium
Format: functional
Conditions: not given
Summary of the method: as §3

First: OC1OC(Cn2cncn2)(c2ccc(Cl)cc2)c2ccccc21 (centres undefined)
Second: c1ccc(C2(Cn3ccnc3)OCc3ccccc32)cc1 (centres undefined)
The MIC of the first is higher: 8 µg/mL (≈ 24.4 µM) for the first, < 0.031 µg/mL for the second.

System: Candida parapsilosis
Assay: Minimum inhibitory concentration against Candida parapsilosis at a pH of 5.7 using SDB medium
Format: functional
Conditions: Lodderomyces parapsilosis
Summary of the method: as §2

Going from `OC1OC(Cn2cncn2)(c2ccc(Cl)cc2)c2ccccc21` (centres undefined) to `c1ccc(C2(Cn3ccnc3)OCc3ccccc32)cc1` (centres undefined), the MIC falls from 32 µg/mL (≈ 97.6 µM) to 8 µg/mL (≈ 28.9 µM) (4-fold).

`Clc1ccc(C2(Cn3ccnc3)OCc3c(Cl)cc(Cl)cc32)c(Cl)c1` (centres undefined) gave an MIC of 4 µg/mL (≈ 9.66 µM).

System: Candida albicans
Assay: Minimum inhibitory concentration against Candida stellatoidea using eagles minimum essential medium (EMEM)
Format: functional
Conditions: not given
Summary of the method: as §1

First: c1ccc(C2(Cn3ccnc3)OCc3ccccc32)cc1 (centres undefined)
Second: Clc1ccc(C2(Cn3ccnc3)OCc3c(Cl)cc(Cl)cc32)c(Cl)c1 (centres undefined)
The MIC of the first is 8-fold lower: 0.25 µg/mL (≈ 0.905 µM) for the first, 2 µg/mL (≈ 4.83 µM) for the second.

System: Candida albicans
Assay: Minimum inhibitory concentration against Candida albicans using eagles minimum essential medium (EMEM)
Format: functional
Conditions: not given
Summary of the method: as §1

Compared with `c1ccc(C2(Cn3ccnc3)OCc3ccccc32)cc1` (centres undefined), `Clc1ccc(C2(Cn3ccnc3)OCc3c(Cl)cc(Cl)cc32)c(Cl)c1` (centres undefined) is 8-fold higher in MIC: 0.25 µg/mL (≈ 0.905 µM) for the first, 2 µg/mL (≈ 4.83 µM) for the second.

System: Cavia porcellus
Assay: In vivo inhibition of topical Trichophyton infection in Guinea Pig after drug administration
Format: functional
Conditions: not given
Summary of the method: as §5

`Clc1ccccc1C(c1ccccc1)(c1ccccc1)n1ccnc1` [CLOTRIMAZOLE] gave a Culture negative of 87%.

System: Candida tropicalis
Assay: Minimum inhibitory concentration against Candida tropicalis at a pH of 5.7 using SDB medium
Format: functional
Conditions: not given
Summary of the method: as §2

Going from `OC1OC(Cn2cncn2)(c2ccc(Cl)cc2)c2ccccc21` (centres undefined) to `c1ccc(C2(Cn3ccnc3)OCc3ccccc32)cc1` (centres undefined), the MIC falls from > 64 µg/mL to 64 µg/mL (≈ 232 µM).

With `Clc1ccc(C2(Cn3ccnc3)OCc3c(Cl)cc(Cl)cc32)c(Cl)c1` (centres undefined) the MIC was 8 µg/mL (≈ 19.3 µM).

System: Trichophyton rubrum
Assay: Minimum inhibitory concentration against Trichophyton rubrum at a pH of 5.7 using SDB medium
Format: functional
Conditions: not given
Summary of the method: as §3

Going from `OC1OC(Cn2cncn2)(c2ccc(Cl)cc2)c2ccccc21` (centres undefined) to `c1ccc(C2(Cn3ccnc3)OCc3ccccc32)cc1` (centres undefined), the MIC falls from 64 µg/mL (≈ 195 µM) to 16 µg/mL (≈ 57.9 µM) (4-fold).

With `Clc1ccc(C2(Cn3ccnc3)OCc3c(Cl)cc(Cl)cc32)c(Cl)c1` (centres undefined) the MIC was 8 µg/mL (≈ 19.3 µM).
